{"source": "paper PMC3137751", "about": "(Biochemistry, 2010)", "molecules": {"B1": {"name": "truncated ^-5IDH1/IDH2 enzyme (complex, yeast)", "chain 1": "AERTLPKKYGGRFTVTLIPGDGVGKEITDSVRTIFEAENIPIDWETINIKQTDHKEGVYEAVESLKRNKIGLKGLWHTPADQTGHGSLNVALRKQLDIYANVALFKSLKGVKTRIPDIDLIVIRENTEGEFSGLEHESVPGVVESLKVMTRPKTERIARFAFDFAKKYNRKSVTAVHKANIMKLGDGLFRNIITEIGQKEYPDIDVSSIIVDNASMQAVAKPHQFDVLVTPSMYGTILGNIGAALIGGPGLVAGANFGRDYAVFEPGSRHVGLDIKGQNVANPTAMILSSTLMLNHLGLNEYATRISKAVHETIAEGKHTTRDIGGSSSTTDFTNEIINKLSTM", "chain 2": "ATVKQPSIGRYTGKPNPSTGKYTVSFIEGDGIGPEISKSVKKIFSAANVPIEWESCDVSPIFVNGLTTIPDPAVQSITKNLVALKGPLATPIGKGHRSLNLTLRKTFGLFANVRPAKSIEGFKTTYENVDLVLIRENTEGEYSGIEHIVCPGVVQSIKLITRDASERVIRYAFEYARAIGRPRVIVVHKSTIQRLADGLFVNVAKELSKEYPDLTLETELIDNSVLKVVTNPSAYTDAVSVCPNLYGDILSDLNSGLSAGSLGLTPSANIGHKISIFEAVHGSAPDIAGQDKANPTALLLSSVMMLNHMGLTNHADQIQNAVLSTIASGPENRTGDLAGTATTSSFTEAVIKRL"}, "B2": {"name": "^-5IDH1^G15D/IDH2 enzyme (complex, yeast)", "chain 1": "B1 chain 1 with G10D", "chain 2": "B1 chain 2"}, "B3": {"name": "IDH2 subunit (natural protein, yeast)", "chain": "B1 chain 2"}, "B4": {"name": "IDH1/IDH2: wild-type yeast NAD+-specific isocitrate dehydrogenase, octamer of IDH1 and IDH2 subunits, histidine tag on IDH1 (protein)", "chain 1": "ATAAQAERTLPKKYGGRFTVTLIPGDGVGKEITDSVRTIFEAENIPIDWETINIKQTDHKEGVYEAVESLKRNKIGLKGLWHTPADQTGHGSLNVALRKQLDIYANVALFKSLKGVKTRIPDIDLIVIRENTEGEFSGLEHESVPGVVESLKVMTRPKTERIARFAFDFAKKYNRKSVTAVHKANIMKLGDGLFRNIITEIGQKEYPDIDVSSIIVDNASMQAVAKPHQFDVLVTPSMYGTILGNIGAALIGGPGLVAGANFGRDYAVFEPGSRHVGLDIKGQNVANPTAMILSSTLMLNHLGLNEYATRISKAVHETIAEGKHTTRDIGGSSSTTDFTNEIINKLSTM", "chain 2": "B1 chain 2", "modifications": "left off: histidine tag, C-terminal, kept"}}, "key": {"[1]": {"molecular_target": "^-5IDH1^D168K/IDH2 enzyme (tetrameric) (Saccharomyces cerevisiae, UniProt P28241+P28834, D179K)", "sequence (P28834 17-360 D179K, one chain of several)": "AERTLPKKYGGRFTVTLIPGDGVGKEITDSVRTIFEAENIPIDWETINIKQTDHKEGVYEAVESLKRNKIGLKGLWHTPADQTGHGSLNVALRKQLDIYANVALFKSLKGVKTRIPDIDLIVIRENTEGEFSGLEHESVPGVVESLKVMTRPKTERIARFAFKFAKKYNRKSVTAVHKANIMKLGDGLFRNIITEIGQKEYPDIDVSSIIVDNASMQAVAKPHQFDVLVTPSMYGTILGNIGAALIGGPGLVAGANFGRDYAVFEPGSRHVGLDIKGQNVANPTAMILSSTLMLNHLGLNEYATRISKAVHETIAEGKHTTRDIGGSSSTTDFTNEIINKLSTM", "test": "Diamide inhibition of catalytic activity", "format": "biochemical, yeast"}, "[2]": {"molecular_target": "T1, IDH1/IDH2 enzyme (wild-type, octameric) (Saccharomyces cerevisiae, UniProt P28241+P28834)", "T1 sequence (P28834 12-360)": "B4 chain 1", "T1 sequence (P28241 16-369)": "B1 chain 2", "test": "Diamide inhibition of catalytic activity", "format": "biochemical, yeast", "outline": "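Purified His-tagged enzyme (E. coli BL21-Gold (DE3), IPTG-induced, Ni-NTA purified) at 1 μM in 50 mM Tris-HCl pH 7.4 is held 2 h on ice with a range of diamide concentrations from a fresh water stock. Activity is then assayed (40 mM Tris-HCl pH 7.4, 1 mM D-isocitrate, 4 mM MgCl2, 0.5 mM NAD+; NADH formation, 24 °C). Untreated activity is set as 100%, and the 50% value is read from the graphs.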"}, "[3]": {"molecular_target": "T2, IDH1/IDH2 enzyme (Saccharomyces cerevisiae, UniProt P28241+P28834)", "T2 sequence (P28834 12-360)": "B4 chain 1", "T2 sequence (P28241 16-369)": "B1 chain 2", "format": "biochemical, yeast", "conditions": "no or low concentration (10 μM) of diamide, 2 h", "outline": "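Affinity-purified His-tagged enzyme (1 μM in 50 mM Tris-HCl pH 7.4) is treated 2 h on ice with 0 or 10 μM diamide. Then 3.5 μg samples are run on […] and stained with Coomassie blue to see the IDH2 Cys-150 disulfide band.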"}, "[4]": {"molecular_target": "T3, ^-5IDH1/IDH2 enzyme (Saccharomyces cerevisiae, UniProt P28241+P28834)", "T3 sequence (P28834 17-360 limits assumed)": "B1 chain 1", "T3 sequence (P28241 16-369)": "B1 chain 2", "test": "Ligand protection from diamide-induced inactivation", "format": "biochemical, yeast"}, "[5]": {"molecular_target": "^-5IDH1^G15D/IDH2 enzyme (tetrameric) (Saccharomyces cerevisiae, UniProt P28241+P28834, G26D)", "sequence (P28834 17-360 G26D, one chain of several)": "as the sequence (P28834 17-360 D179K, one chain of several) above, with G10D, K163D counted along it", "test": "Diamide inhibition of catalytic activity", "format": "biochemical, yeast"}, "[6]": {"molecular_target": "^-5IDH1/IDH2 enzyme (truncated, octameric) (Saccharomyces cerevisiae, UniProt P28241+P28834)", "test": "Diamide inhibition of catalytic activity", "format": "biochemical, yeast"}, "[7]": {"molecular_target": "T4, IDH1^G15D/IDH2 enzyme (Saccharomyces cerevisiae, UniProt P28241+P28834, G26D)", "T4 sequence (P28834 12-360 G26D)": "B4 chain 1 with G15D", "T4 sequence (P28241 16-369)": "B1 chain 2", "format": "biochemical, yeast", "conditions": "10 μM diamide, 2 h"}, "[8]": {"molecular_target": "IDH1^G15D/IDH2 enzyme (tetrameric) (Saccharomyces cerevisiae, UniProt P28241+P28834, G26D)", "sequence (P28834 12-360 G26D, one chain of several)": "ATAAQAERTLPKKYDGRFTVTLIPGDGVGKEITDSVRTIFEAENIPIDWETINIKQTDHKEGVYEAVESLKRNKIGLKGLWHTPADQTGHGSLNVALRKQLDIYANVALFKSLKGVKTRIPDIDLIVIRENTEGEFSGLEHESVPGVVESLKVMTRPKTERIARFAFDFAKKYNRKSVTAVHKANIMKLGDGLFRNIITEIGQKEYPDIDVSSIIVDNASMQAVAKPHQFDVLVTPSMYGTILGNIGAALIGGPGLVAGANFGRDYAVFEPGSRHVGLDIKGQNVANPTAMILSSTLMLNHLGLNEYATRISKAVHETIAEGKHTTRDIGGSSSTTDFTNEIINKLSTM", "test": "Diamide inhibition of catalytic activity", "format": "biochemical, yeast"}, "[9]": {"molecular_target": "T5, wild-type IDH1/IDH2 enzyme (Saccharomyces cerevisiae, UniProt P28241+P28834)", "T5 sequence (P28834 12-360)": "B4 chain 1", "T5 sequence (P28241 16-369)": "B1 chain 2", "test": "Ligand protection from diamide-induced inactivation", "format": "biochemical, yeast"}, "[10]": {"molecular_target": "the molecule itself", "test": "SEC"}, "[11]": {"substrate": "O=C(O)C[C@H](C(=O)O)[C@@H](O)C(=O)O", "test": "Apparent S0.5 for isocitrate", "format": "biochemical", "conditions": "pH 7.4; 24.0 °C"}, "[12]": {"molecular_target": "the molecule itself", "test": "cross-linking"}, "[13]": {"molecular_target": "T6, Yeast NAD+-specific isocitrate dehydrogenase (IDH) (Saccharomyces cerevisiae, UniProt P28241+P28834)", "T6 sequence (P28834 12-360)": "B4 chain 1", "T6 sequence (P28241 16-369)": "B1 chain 2", "test": "Kinetic analyses: isocitrate saturation velocity curves of purified IDH enzymes", "format": "biochemical", "conditions": "100 μM AMP", "outline": "(§1)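 His-tagged IDH purified by Ni2+-NTA, stored at −20 °C in elution buffer with 20% glycerol, quantified by A280. Assays at 24 °C used 40 mM Tris-HCl pH 7.4, 4 mM MgCl2 and 0.5 mM NAD+. D-isocitrate was varied 0–5 mM, with or without 100 μM AMP, and NADH formation was followed. Apparent S0.5 and Hill coefficients came from saturation curves, Vmax as maximum velocity per mg, over two independent experiments.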"}, "[14]": {"system": "Yeast NAD+-specific isocitrate dehydrogenase (IDH)", "test": "Kinetic analyses: isocitrate saturation velocity curves of purified IDH enzymes", "format": "biochemical", "outline": "as §1"}, "[15]": {"conditions": "2 h, read-out: reduction in activity"}}, "note": "Residue numbers refer to the chain shown, from its start. Names may count otherwise. “And” between values parts separate entries of the source, which are not always exact repeats. Equal values may be shown once. Marks after values point to notes of the source that are not given here.", "data": [{"molecule": "CN(C)C(=O)/N=N/C(=O)N(C)C", "note": "[diamide]", "values": [{"measurement": "IC50", "setting": "[1]", "result": 13, "unit": "µM"}, {"measurement": "IC50", "setting": "[2]", "result": 500, "unit": "µM"}, {"measurement": "formation of IDH2 Cys-150 disulfide bond", "setting": "[3]", "result": "no formation of this bond"}, {"measurement": "inhibition at 160 µM", "setting": "[4]; [15]", "result": 43, "unit": "%"}, {"measurement": "IC50", "setting": "[5]", "result": 7.5, "unit": "µM"}, {"measurement": "IC50", "setting": "[6]", "result": 160, "unit": "µM"}, {"measurement": "increase in sensitivity to diamide relative to the IDH1/IDH2 enzyme", "setting": "[6]; ^-5IDH1/IDH2 vs IDH1/IDH2, 120 min", "result": "~ 3 fold and 3 fold"}, {"measurement": "formation of IDH2 Cys-150 disulfide bond", "setting": "[7]", "result": "most of the IDH2 subunit is present as the disulfide bond form"}, {"measurement": "IC50", "setting": "[8]", "result": 6.5, "unit": "µM"}, {"measurement": "inhibition at 500 µM", "setting": "[9]; [15]", "result": 63, "unit": "%"}]}, {"molecule": "O=C(O)CC(O)(CC(=O)O)C(=O)O", "note": "[citrate]", "values": [{"measurement": "effect of citrate preincubation on diamide inhibition", "setting": "[4]; increasing citrate (0 to 100 mM), 4 mM MgCl2, 100 μM AMP before 0.16 mM diamide", "result": "essentially no effect"}, {"measurement": "effect of citrate preincubation on diamide inhibition", "setting": "[9]; 100 mM citrate, 4 mM MgCl2, 100 μM AMP for 15 min before 0.5 mM diamide", "result": "no inhibition by diamide was observed"}]}, {"molecule": "B1", "values": [{"measurement": "stoichiometry N", "setting": "[10]", "result": 8}, {"measurement": "K0.5", "setting": "[11]", "result": "0.52/0.11 (±0.04/0.01) mM"}]}, {"molecule": "B2", "values": [{"measurement": "stoichiometry N", "setting": "[10]", "result": 4}, {"measurement": "K0.5", "setting": "[11]", "result": "0.64/0.14 (±0.03/0.04) mM"}]}, {"molecule": "B3", "values": [{"measurement": "binding result", "setting": "[12]", "result": "binds"}]}, {"molecule": "B4", "values": [{"measurement": "increase in the apparent affinity for isocitrate in the presence of AMP", "setting": "[13]", "result": "~ 5 fold"}, {"measurement": "Hill coef. with respect to isocitrate, − AMP", "setting": "[14]; absence of AMP", "result": 3.1}, {"measurement": "Vmax (apparent), + AMP", "setting": "[14]; isocitrate velocity saturation curve, presence of 100 μM AMP", "result": "32.3/32.3 (±0.7/0.4) ^b units/mg"}, {"measurement": "Hill coef. with respect to isocitrate, + AMP", "setting": "[14]; presence of 100 μM AMP", "result": 3.5}]}]}
